Measurements as given in ChEMBL document CHEMBL1141585, “5,5,6-Fused tricycles bearing imidazole and pyrazole 6-methylidene penems as broad-spectrum inhibitors of beta-lactamases” (Bioorg Med Chem, 2008).
Calls of active or inactive are those of the source. The calls are words filed in the database; no cut-off is given here.

Key:
[1] = Inhibition of TEM1 beta-lactamase
Summary of the method: (§1)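 Spectrophotometric β-lactamase inhibition assay (Bush method) with nitrocefin as substrate. Tazobactam standard included in each experiment. IC₅₀ derived by curve fitting.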

[2] = system: Escherichia coli; assay: Antimicrobial activity against Escherichia coli GC 2905 expressing P99 beta-lactamase after 18 to 24 hrs by broth microdilution method; assay type: functional
Summary of the method: (§2)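 CLSI broth microdilution in Mueller–Hinton II broth. Serial dilutions of piperacillin alone or piperacillin plus inhibitor; inoculum 10⁵ CFU/ml. Piperacillin + tazobactam run as comparator. MIC read as endpoint.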

[3] = system: Escherichia coli; assay: Antimicrobial activity against Escherichia coli GC 2906 expressing Imi1 beta-lactamase after 18 to 24 hrs by broth microdilution method; assay type: functional; summary of the method: as §2; further: test concentration or dose not given here
[4] = system: Escherichia coli; assay: Antimicrobial activity against Escherichia coli GC 2804 expressing imp beta-lactamase after 18 to 24 hrs by broth microdilution method; assay type: functional; summary of the method: as §2; further: test concentration or dose not given here
[5] = system: Escherichia coli; assay: Antimicrobial activity against Escherichia coli GC 2805 expressing CcrA beta-lactamase after 18 to 24 hrs by broth microdilution method; assay type: functional; summary of the method: as §2
[6] = system: Escherichia coli; assay: Antimicrobial activity against Escherichia coli GC 2253 expressing IRT2 beta-lactamase after 18 to 24 hrs by broth microdilution method; assay type: functional; summary of the method: as §2; further: test concentration or dose not given here
[7] = system: Enterobacter cloacae; assay: Antimicrobial activity against Enterobacter cloacae GC 1477 expressing AmpC beta-lactamase after 18 to 24 hrs by broth microdilution method; assay type: functional; summary of the method: as §2; further: test concentration or dose not given here
[8] = system: Enterobacter cloacae; assay: Antimicrobial activity against Enterobacter cloacae GC 4142 expressing AmpC beta-lactamase after 18 to 24 hrs by broth microdilution method; assay type: functional; summary of the method: as §2; further: test concentration or dose not given here
[9] = system: Enterobacter cloacae; assay: Antimicrobial activity against Enterobacter cloacae GC 6991 expressing AmpC beta-lactamase after 18 to 24 hrs by broth microdilution method; assay type: functional; summary of the method: as §2; further: test concentration or dose not given here
[10] = system: Enterobacter cloacae; assay: Antimicrobial activity against Enterobacter cloacae GC 1475 expressing P99 beta-lactamase after 18 to 24 hrs by broth microdilution method; assay type: functional; summary of the method: as §2; further: test concentration or dose not given here
[11] = system: Serratia marcescens; assay: Antimicrobial activity against Serratia marcescens GC 1781 expressing Sme1 and AmpC beta-lactamase after 18 to 24 hrs by broth microdilution method; assay type: functional; summary of the method: as §2; further: test concentration or dose not given here
[12] = system: Pseudomonas aeruginosa; assay: Antimicrobial activity against Pseudomonas aeruginosa GC 1764 expressing AmpC beta-lactamase after 18 to 24 hrs by broth microdilution method; assay type: functional; summary of the method: as §2; further: test concentration or dose not given here
[13] = system: Stenotrophomonas maltophilia; assay: Antimicrobial activity against Stenotrophomonas maltophilia GC 1721 expressing L1 beta-lactamase after 18 to 24 hrs by broth microdilution method; assay type: functional; summary of the method: as §2; further: test concentration or dose not given here
[14] = Inhibition of Imi1 beta lactamase
[15] = Inhibition of AmpC beta-lactamase; summary of the method: as §1
[16] = system: Escherichia coli; assay: Antimicrobial activity against Escherichia coli GC 2844 after 18 to 24 hrs by broth microdilution method; assay type: functional; summary of the method: as §2
[17] = system: Escherichia coli; assay: Antimicrobial activity against Escherichia coli GC 2847 expressing TEM1 beta-lactamase after 18 to 24 hrs by broth microdilution method; assay type: functional; summary of the method: as §2; further: test concentration or dose not given here
[18] = system: Escherichia coli; assay: Antimicrobial activity against Escherichia coli GC 2920 expressing IRT2 beta-lactamase after 18 to 24 hrs by broth microdilution method; assay type: functional; summary of the method: as §2
[19] = system: Escherichia coli; assay: Antimicrobial activity against Escherichia coli GC 2883 expressing OXA10 and PSE2 beta-lactamase after 18 to 24 hrs by broth microdilution method; assay type: functional; summary of the method: as §2
[20] = system: Escherichia coli; assay: Antimicrobial activity against Escherichia coli GC 2894 expressing AmpC beta-lactamase after 18 to 24 hrs by broth microdilution method; assay type: functional; summary of the method: as §2
[21] = system: Serratia marcescens; assay: Antimicrobial activity against Serratia marcescens GC 4132 expressing AmpC beta-lactamase after 18 to 24 hrs by broth microdilution method; assay type: functional; summary of the method: as §2; further: test concentration or dose not given here
[22] = system: Escherichia coli; assay: Antimicrobial activity against Escherichia coli GC 2203 after 18 to 24 hrs by broth microdilution method; assay type: functional; summary of the method: as §2
[23] = system: Staphylococcus aureus; assay: Antimicrobial activity against Staphylococcus aureus GC 2216 after 18 to 24 hrs by broth microdilution method; assay type: functional; summary of the method: as §2; further: test concentration or dose not given here
[24] = system: Escherichia coli; assay: Antibacterial efficacy against Escherichia coli LSU 80-8 infected ip dosed CD1 mouse model; assay type: functional
Summary of the method: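 Female CD-1 mice, five per dose level, five dose levels per compound. Lethal intraperitoneal challenge (10–100 LD₅₀), then intravenous piperacillin alone or piperacillin plus inhibitor at a 4:1 (Pip:Inhibitor) ratio. Survival read at 7 days; ratios from three separate tests pooled; ED₅₀ by probit analysis.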

| IC50 [1] [nM] | MIC [2] [µg/mL] | MIC [3] [µg/mL] | MIC [4] [µg/mL] | MIC [5] [µg/mL] | MIC [6] [µg/mL] | MIC [7] [µg/mL] | MIC [8] [µg/mL] | MIC [9] [µg/mL] | MIC [10] [µg/mL] | MIC [11] [µg/mL] | MIC [12] [µg/mL] | MIC [13] [µg/mL] | IC50 [15] [nM] | MIC [16] [µg/mL] | MIC [17] [µg/mL] | MIC [18] [µg/mL] | MIC [19] [µg/mL] | MIC [20] [µg/mL] | MIC [21] [µg/mL] | Structure (SMILES) | also measured |
| --- | --- | --- | --- | --- | --- | --- | --- | --- | --- | --- | --- | --- | --- | --- | --- | --- | --- | --- | --- | --- | --- |
| 4.3 | 16 | 8 | < 0.06 | > 64 | 16 | 64 | 32 | 16 | 32 | 2 | 32 | > 64 | 4 | 2 | 32 | 2 | 8 | 16 | 8 | O=C([O-])C1=CS[C@@H]2/C(=C\c3cc4oc5c(n4n3)CCOC5)C(=O)N12.[Na+] | IC50 [14]: 140 nM; MIC [22]: 4 µg/mL; MIC [23]: 16 µg/mL |
| 1.2 | 32 | 64 | < 0.06 | > 64 | 16 | > 64 | 64 | 64 | 64 | 2 | > 64 | > 64 | 4 | 2 | 32 | 4 | 8 | 64 | 8 | CCOC(=O)N1CCc2c(oc3cc(/C=C4/C(=O)N5C(C(=O)[O-])=CS[C@H]45)nn23)C1.[Na+] | IC50 [14]: 98 nM; MIC [22]: 2 µg/mL; MIC [23]: 16 µg/mL |
| 150 | 32 | 64 | 0.12 | > 64 | 32 | > 64 | > 64 | 32 | 32 | 4 | 64 | > 64 | 53 | 2 | > 64 | 8 | 16 | 32 | 32 | O=C([O-])C1=CS[C@@H]2/C(=C/c3cc4oc5c(n4n3)CCOC5)C(=O)N12.[Na+] | IC50 [14]: 2900 nM; MIC [22]: 2 µg/mL; MIC [23]: 64 µg/mL |
| 2.8 | 8 | 2 | < 0.06 | > 64 | 16 | 16 | 8 | 16 | 8 | 1 | 4 | > 64 | 1.5 | 2 | 4 | 2 | 4 | 2 | 2 | O=C([O-])C1=CS[C@@H]2/C(=C\c3cn4c5c(sc4n3)COCC5)C(=O)N12.[Na+] | IC50 [14]: 100 nM; MIC [22]: 4 µg/mL; MIC [23]: 2 µg/mL; ED50 [24]: 25.3 mg/kg |
| 4 | 32 | 4 | < 0.06 | > 64 | 16 | 64 | 32 | 32 | 32 | 2 | 64 | > 64 | 5.5 | 2 | 16 | 4 | 8 | 32 | 8 | O=C([O-])C1=CS[C@@H]2/C(=C\c3cc4oc5c(n4n3)CCCC5)C(=O)N12.[Na+] | IC50 [14]: 160 nM; MIC [22]: 2 µg/mL; MIC [23]: 16 µg/mL |
| 1.4 | 4 | 2 | < 0.06 | > 64 | 8 | 16 | 4 | 16 | 4 | 1 | 2 | > 64 | 2.1 | 2 | 4 | 2 | 2 | 2 | 2 | O=C([O-])C1=CS[C@@H]2/C(=C\c3cn4c5c(sc4n3)CCC5)C(=O)N12.[Na+] | MIC [22]: 2 µg/mL; MIC [23]: 2 µg/mL; ED50 [24]: 19 mg/kg |

Continued, molecule first:

| Structure (SMILES) | IC50 [1] [nM] | MIC [2] [µg/mL] | MIC [3] [µg/mL] | MIC [4] [µg/mL] | MIC [5] [µg/mL] | MIC [6] [µg/mL] | MIC [7] [µg/mL] | MIC [8] [µg/mL] | MIC [9] [µg/mL] | MIC [10] [µg/mL] | MIC [11] [µg/mL] | MIC [12] [µg/mL] | MIC [13] [µg/mL] | IC50 [15] [nM] | MIC [16] [µg/mL] | MIC [17] [µg/mL] | MIC [18] [µg/mL] | MIC [19] [µg/mL] | MIC [20] [µg/mL] | MIC [21] [µg/mL] | also measured |
| --- | --- | --- | --- | --- | --- | --- | --- | --- | --- | --- | --- | --- | --- | --- | --- | --- | --- | --- | --- | --- | --- |
| C[C@]1(Cn2ccnn2)[C@H](C(=O)[O-])N2C(=O)C[C@H]2S1(=O)=O.[Na+] [TAZOBACTAM SODIUM] | 100 | 64 | 2 | < 0.06 | > 64 | 2 | > 64 | 64 | > 64 | 64 | 0.5 | > 64 | > 64 | 84000 | 2 | 2 | 4 | 1 | 32 | 64 | Activity [14]: inactive; MIC [22]: 1 µg/mL; MIC [23]: 0.5 µg/mL; ED50 [24]: 20 mg/kg |
| O=C([O-])C1=CS[C@@H]2/C(=C\c3cn4c5c(sc4n3)CCCC5)C(=O)N12.[Na+] | 1.9 | 4 | 2 | < 0.06 | > 64 | 16 | 32 | 8 | 16 | 8 | 1 | 2 | > 64 | 0.62 | 2 | 8 | 2 | 2 | 4 | 2 | IC50 [14]: 33 nM; MIC [22]: 2 µg/mL; MIC [23]: < 0.06 µg/mL; ED50 [24]: 23.3 mg/kg |
| CCN1CCN(C(=O)N[C@@H](C(=O)N[C@@H]2C(=O)N3[C@@H]2SC(C)(C)[C@@H]3C(=O)O)c2ccccc2)C(=O)C1=O [PIPERACILLIN] | – | – | – | – | – | – | – | – | – | – | – | – | – | – | – | – | – | – | – | – | ED50 [24]: > 128 mg/kg |
| Cn1c2ccccc2n2cc(/C=C3/C(=O)N4C(C(=O)[O-])=CS[C@H]34)nc12.[Na+] | 24 | 32 | 16 | < 0.06 | > 64 | 32 | > 64 | > 64 | 32 | 64 | 2 | 64 | > 64 | 16 | 4 | > 64 | 4 | 64 | 32 | 16 | IC50 [14]: 50 nM; MIC [22]: 2 µg/mL; MIC [23]: 64 µg/mL |
| O=C([O-])C1=CS[C@@H]2/C(=C\c3cn4c(n3)nc3n4CCCC3)C(=O)N12.[Na+] | 2.4 | 2 | 64 | < 0.06 | > 64 | 16 | > 64 | 8 | 16 | 2 | 0.5 | 32 | > 64 | 1.4 | 2 | 8 | 2 | 2 | 2 | 1 | IC50 [14]: 14 nM; MIC [22]: 1 µg/mL; MIC [23]: 0.25 µg/mL; ED50 [24]: 32.5 mg/kg |
